Measurements reported in ChEMBL document CHEMBL1134389, “Mapping and fitting the peripheral benzodiazepine receptor binding site by carboxamide derivatives. Comparison of different approaches to quantitative ligand-receptor interaction modeling” (J Med Chem, 2001).

Molecular target: Translocator protein (Rattus norvegicus, UniProt P16257)
Assay: Test in vitro, for potential ability to displace [3H]1 from PBR in rat brain cortex
Type: tissue-based
How it was run: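 Rat cortical membranes homogenized in ice-cold PBS (50 mM, pH 7.4) with 100 mM NaCl, spun at 1000g, then pellet washed three times at 50000g and resuspended in PBS. Assay stopped by GF/B filtration, counted by liquid scintillation. IC50 fitted from six displacer concentrations, triplicate.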

Sequence of Translocator protein (P16257 whole entry, looked up): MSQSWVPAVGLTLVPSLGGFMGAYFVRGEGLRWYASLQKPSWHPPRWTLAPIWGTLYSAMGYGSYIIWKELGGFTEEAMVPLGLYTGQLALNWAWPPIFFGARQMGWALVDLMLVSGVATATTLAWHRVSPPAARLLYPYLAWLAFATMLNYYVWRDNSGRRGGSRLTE

| Structure (SMILES) | IC50 [nM] |
| --- | --- |
| CCN(Cc1ccccc1)Cc1nc2ccccc2c(-c2ccccc2)c1C(=O)NCc1ccccc1 | 2900 |
| CCCNC(=O)c1c(CN(CC)Cc2ccccc2)nc2ccccc2c1-c1ccccc1 | 872 |
| CCOC(=O)c1c(CN2CCc3ccccc3C2)nc2ccccc2c1-c1ccccc1 | 1190 |
| CCOC(=O)c1c(CN(CC)Cc2ccccc2)nc2ccccc2c1-c1ccccc1 | 700 |
| Cc1nc2ccccc2c(-c2ccccc2)c1C(=O)N(C)c1ccccc1 | > 10000 |
| CCN(Cc1ccccc1)Cc1ccccc1C(=O)N(CC)CC | 8210 |
| CCN(Cc1ccccc1)Cc1nc2ccccc2c(-c2ccccc2)c1C(=O)N(C)C | 229 |
| CCN(CC)C(=O)c1c(C)nc2ccccc2c1-c1ccccc1 | > 10000 |
| CCCN(CCC)C(=O)c1c(CN(CC)Cc2ccccc2)nc2ccccc2c1-c1ccccc1 | 456 |
| CCOC(=O)c1c(Cl)nc2ccccc2c1-c1ccccc1 | 3700 |
| CCCN(CCC)C(=O)c1c(C)nc2ccccc2c1-c1ccccc1 | > 10000 |
| O=C1c2c(nc3ccccc3c2-c2ccccc2)CN1Cc1ccc(Cl)cc1 | 210 |
| CCN(CC)C(=O)c1cc(-c2ccccc2)c2ccccc2n1 | 27 |

Next, values leading:

| IC50 [nM] | Structure (SMILES) |
| --- | --- |
| 5 | CCN(CC)C(=O)c1cc(-c2ccccc2)c2ccccc2c1 |
| 2480 | CCN(Cc1ccccc1)Cc1nc2ccccc2c(-c2ccccc2)c1C(=O)N(C)c1ccc(Cl)cc1 |
| 8870 | CCCN(CCC)C(=O)c1ccccc1CN(CC)Cc1ccccc1 |
| 373 | CCN(Cc1ccccc1)Cc1nc2ccccc2c(-c2ccccc2)c1C(=O)N(CC)CC |
| > 10000 | CCN(Cc1ccccc1)Cc1ccccc1C(=O)N(C)c1ccccc1 |
| 410 | Cc1ccc(CN2Cc3nc4ccccc4c(-c4ccccc4)c3C2=O)cc1 |
| 4.1 | CCN(Cc1ccccc1)Cc1c(C(=O)N(CC)CC)nc2ccccc2c1-c1ccccc1 |
| > 10000 | CCN(Cc1ccccc1)Cc1ccccc1C(=O)N(C)C |
| 3400 | CCN(Cc1ccccc1)Cc1cc(-c2ccccc2)c2ccccc2n1 |
| 540 | CCOC(=O)c1c(N(CC)Cc2ccccc2)nc2ccccc2c1-c1ccccc1 |
| 1320 | CCN(Cc1ccccc1)Cc1nc2ccccc2c(-c2ccccc2)c1C(=O)N(C)c1ccccc1 |
